Columns and labels:
Type in all cases: functional, cell-based
HT-29 = experiment: Cytotoxicity against human HT-29 cells after 72 hrs by sulforhodamine B assay; conditions: HT-29, 72 h
Outline: (§1)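 Cells plated 24 h, then exposed to five concentrations in duplicate for 72 h at 37 °C, 5% CO2. Saline vehicle control. TCA-fixed, SRB-stained, dye solubilized in 10 mM Tris, A510 read. Inhibition relative to control, expressed as IC50.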

SK-OV-3 = experiment: Cytotoxicity against human SKOV3 cells after 72 hrs by sulforhodamine B assay; conditions: SK-OV-3, 72 h
Outline: as §1, with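 “HT-29 and SK-OV-3 (ATCC) grown in McCoy's 5a, BEL-7402 (Shanghai Cell Bank) in RPMI 1640, all with 10% FBS. Cells” for “Cells”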

Bel-7402 = experiment: Cytotoxicity against human Bel7402 cells after 72 hrs by sulforhodamine B assay; conditions: Bel-7402, 72 h
Outline: as §1, with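 “HT-29 and SK-OV-3 (ATCC) grown in McCoy's 5a, BEL-7402 (Shanghai Cell Bank) in RPMI 1640, all with 10% FBS. Cells” for “Cells”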

Row | SMILES | IC50 (HT-29) [µM] | IC50 (SK-OV-3) [µM] | IC50 (Bel-7402) [µM]
1 | C=C(C=O)[C@@H]1CC[C@@H]2[C@@H](C1)C(=O)[C@@H](O)[C@@H]1[C@](C)(COC(C)=O)[C@@H](OC(C)=O)C[C@H](O)[C@@]21C | > 10 | 5.1 | > 10
2 | C=C(C=O)[C@@H]1CC[C@@H]2[C@@H](C1)C(=O)[C@@H](O)[C@@H]1C(C)(C)[C@H](O)CC[C@@]21C | 8.1 | 7.3 | > 10
3 | C=C(C=O)[C@@H]1CC[C@@H]2[C@@H](C1)C(=O)[C@@H](O)[C@@H]1[C@](C)(COC(C)=O)[C@@H](OC(C)=O)CC[C@]12C | > 10 | > 10 | > 10
4 | C=C1C(=O)[C@@]23C[C@H]1C[C@H]1OC(O)[C@@H]4[C@](C)(COC(C)=O)[C@H](OC(C)=O)C[C@@H](OC2=O)[C@@]4(CO)[C@H]13 (stereo partly drawn) | > 10 | > 10 | > 10
5 | COc1cccc2c1C(=O)c1c(O)c3c(c(O)c1C2=O)C[C@@](O)(C(=O)CO)C[C@@H]3O[C@H]1C[C@H](N)[C@H](O)[C@H](C)O1 [DOXORUBICIN] | – | 0.17 | 0.067
6 | C=C1C(=O)[C@]23C[C@H]1CC[C@H]2[C@@]12CO[C@@]3(O)[C@@H](O)[C@@H]1C(C)(C)CC[C@@H]2OC(C)=O [EFFUSANIN B] | 4.1 | 2.1 | 7.3
7 | C=C1C(=O)[C@]23C[C@H]1CC[C@H]2[C@@]12CO[C@]3(O)[C@@H](O)[C@@H]1[C@](C)(COC(C)=O)CC[C@@H]2OC(C)=O [EFFUSANIN D] | 5.9 | 9.1 | > 10
8 | C=C(C=O)[C@@H]1CCC2=C(C1)C(=O)[C@@H](O)[C@@H]1C(C)(C)[C@H](O)CC[C@@]21C [ERIOCASIN B] | > 10 | > 10 | > 10
9 | C=C(C=O)[C@@H]1CC[C@@H]2[C@@H](C1)C(=O)[C@@H](O)[C@@H]1[C@](C)(COC(C)=O)[C@@H](O)CC[C@]12C [ERIOCASIN C] | > 10 | > 10 | > 10
10 | C=C(C=O)[C@@H]1CC[C@@H]2[C@@H](C1)C(=O)[C@@H](O)[C@@H]1[C@](C)(COC(C)=O)CC[C@H](O)[C@@]21C [ERIOCASIN D] | > 10 | 5.7 | > 10
11 | C=C(CO)[C@@H]1C[C@@H](OC(C)=O)[C@@H]2[C@@H](C1)C(=O)[C@@H](O)[C@@H]1C(C)(C)CCC[C@@]21C [ERIOCASIN E] | > 10 | > 10 | > 10
12 | C=C1[C@H]2C[C@@H](O)C3(C(=O)C[C@@H]4[C@](C)(COC(C)=O)CCC[C@@]4(C)[C@@H]3C2)[C@@H]1O [ERIOCATISIN A] | > 10 | > 10 | > 10
13 | C=C1C(=O)[C@@]23[C@H](O)C[C@@H]4C(C)(C)CC[C@H](O)[C@@]4(COC(C)=O)[C@@H]2CC[C@@H]1[C@H]3O [HENRYIN] | 6 | 5.9 | > 10
14 | C=C1C(=O)[C@@]23[C@@H]4C[C@@H]5C(C)(C)CC[C@H](O)[C@@]5(C(OC)O4)[C@@H]2CC[C@@H]1[C@H]3O (stereo partly drawn) [KAMEBACETAL A] | 9.8 | 4.7 | > 10
15 | C=C1C(=O)[C@]23C[C@H]1CC[C@H]2[C@]12CCC[C@@](C)(COC(C)=O)[C@H]1[C@H](O)[C@]3(O)OC2 [LONGIKAURIN C] | 2.1 | 3.3 | 2.9
16 | C=C1C(=O)[C@]23C[C@H]1CC[C@H]2[C@]12CC[C@H](OC(C)=O)[C@@](C)(COC(C)=O)[C@H]1[C@H](O)[C@]3(O)OC2 [MAOECRYSTAL J] | 4.2 | 9.8 | > 10
17 | CC(=O)OC[C@]1(C)C(OC(C)=O)CC[C@]23CO[C@@](O)(C[C@@H]21)[C@]12C(=O)C4(CCC45C(=O)[C@]46[C@H](O)[C@H]5CC[C@H]4[C@]45CCC(OC(C)=O)[C@@](C)(COC(C)=O)[C@H]4C[C@]6(O)OC5)[C@H](CC[C@@H]31)[C@H]2O (stereo partly drawn) [MAOECRYSTAL M] | > 10 | 7 | 6
18 | C=C1C(=O)[C@]23C[C@H]1CC[C@H]2[C@@]12CO[C@@]3(O)[C@@H](OC(C)=O)[C@@H]1[C@@](C)(COC(C)=O)CC[C@H]2OC(C)=O [MAOECRYSTAL R] | 2.4 | 3 | 4
19 | C=C1C(=O)[C@@]23C[C@H]1C[C@H]1O[C@H](O)[C@@H]4[C@](C)(COC(C)=O)CC[C@@H](OC2=O)[C@@]4(CO)[C@H]13 [MAOESIN A] | > 10 | > 10 | > 10
20 | C=C1C(=O)[C@]23C[C@H]1C[C@@H](O)[C@H]2[C@]12CC[C@H](OC(C)=O)[C@@](C)(COC(C)=O)[C@H]1[C@H](O)[C@]3(O)OC2 [MAOESIN C] | > 10 | > 10 | > 10
21 | C=C1C(=O)[C@]23C[C@H]1C=C[C@H]2[C@]12CC[C@H](OC(C)=O)[C@@](C)(COC(C)=O)[C@H]1[C@H](O)[C@]3(O)OC2 [MAOESIN D] | 7.3 | > 10 | > 10
22 | C=C1C(O)[C@]23C[C@H]1CC[C@H]2[C@@]1(C)[C@H]([C@H](OC(C)=O)C3=O)[C@](C)(COC(C)=O)CC[C@@H]1O (stereo partly drawn) [MAOESIN E] | > 10 | > 10 | > 10
23 | C=C1C(OC(C)=O)[C@]23C[C@H]1CC[C@H]2[C@@]1(CC[C@H](OC(C)=O)[C@@](C)(COC(C)=O)[C@H]1C=O)COC3=O (stereo partly drawn) [MAOESIN F] | > 10 | > 10 | > 10

Source: ChEMBL document CHEMBL1641390, “Structure and cytotoxicity of diterpenoids from Isodon eriocalyx” (J Nat Prod, 2010)
